Experimental data: ChEMBL document CHEMBL1127635, “Thiopyrano[2,3,4-cd]indoles as 5-lipoxygenase inhibitors: synthesis, biological profile, and resolution of 2-[2-[1-(4-chlorobenzyl)-4-methyl-6-[(5-phenylpyridin-2-yl)methoxy]-4,5 -dihydro-1H-thiopyrano[2,3,4-cd]indol-2-yl]ethoxy]butanoic acid” (J Med Chem, 1994)
pIC50: −log10 of the molar value.

Assays:
Homo sapiens [1] = organism: Homo sapiens; assay: (§1) Effect on production of LTB4 in human polymorphonuclear (HPMN) leukocytes; format: functional
In short: (§2)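 LTB4 biosynthesis measured in human polymorphonuclear leukocytes activated with Ca2+ ionophore.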

[2] = target: T1, Polyunsaturated fatty acid 5-lipoxygenase (Homo sapiens, UniProt P09917); assay: Tested against 5-lipoxygenase
T1 sequence (P09917 whole entry): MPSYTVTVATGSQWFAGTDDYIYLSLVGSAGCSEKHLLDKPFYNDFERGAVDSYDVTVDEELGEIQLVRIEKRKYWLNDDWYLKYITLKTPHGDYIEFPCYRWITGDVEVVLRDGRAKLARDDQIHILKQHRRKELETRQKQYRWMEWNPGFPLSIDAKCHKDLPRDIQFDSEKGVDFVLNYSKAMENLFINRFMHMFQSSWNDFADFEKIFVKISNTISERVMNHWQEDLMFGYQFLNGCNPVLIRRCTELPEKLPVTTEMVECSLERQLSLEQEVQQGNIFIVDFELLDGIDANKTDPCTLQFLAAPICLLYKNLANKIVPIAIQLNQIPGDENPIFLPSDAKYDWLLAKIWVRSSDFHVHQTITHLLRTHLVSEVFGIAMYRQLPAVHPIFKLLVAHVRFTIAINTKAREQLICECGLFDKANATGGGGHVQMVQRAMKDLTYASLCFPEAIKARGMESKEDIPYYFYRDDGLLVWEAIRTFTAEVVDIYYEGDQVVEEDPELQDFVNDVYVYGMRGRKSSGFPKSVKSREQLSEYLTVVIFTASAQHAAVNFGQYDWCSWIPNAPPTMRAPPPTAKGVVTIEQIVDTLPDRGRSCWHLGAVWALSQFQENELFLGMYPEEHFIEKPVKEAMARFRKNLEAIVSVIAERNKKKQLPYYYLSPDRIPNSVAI
In short: (§3)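 Spectrophotometric assay following 5-H(P)ETE production by the 100000g supernatant (S100) fraction of insect cells overexpressing human 5-LO.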

[3] = target: T1, Polyunsaturated fatty acid 5-lipoxygenase; assay: In vitro inhibition of human 5-Lipoxygenase.; in short: as §3
Homo sapiens [4] = organism: Homo sapiens; assay: Effect on production of LTB4 in human polymorphonuclear leukocytes; format: functional; in short: as §2
Homo sapiens [5] = organism: Homo sapiens; assay: Effect on production of LTB4 in human whole blood; format: functional
In short: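 Human whole blood activated with ionophore A23187; inhibition of LTB4 biosynthesis assessed.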

[6] = Tested for inhibition of Ascaris antigen induced bronchoconstriction in the conscious squirrel monkey at 0.1 mg/kg dose (changes in dynamic compliance); format: functional
In short: (§4)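 Allergic conscious squirrel monkeys pretreated with drug for 4 h, then challenged with aerosolized Ascaris antigen (1:25 dilution). Airway resistance (RL) increase and dynamic compliance (Cdyn) decrease recorded; % inhibition versus control, mean ± SEM.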

[7] = Tested for inhibition of Ascaris antigen induced bronchoconstriction in the conscious squirrel monkey at 0.3 mg/kg dose (changes in dynamic compliance); format: functional; in short: as §4
[8] = Inhibition of Ascaris antigen induced bronchoconstriction in the conscious squirrel monkey at 0.1 mg/kg dose (Change in airway resistance); format: functional; in short: as §4
Rattus norvegicus [9] = assay: In vivo inhibition of LBT4 in a rat pleurisy model with a 6 h pretreatment time; format: functional
In short: (§5)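 Male Sprague-Dawley rats given 0.4 mL of 0.5% carrageenan in saline intrapleurally 16 h before drug. Drug doses ranged from 3 to 0.3 mg/kg. Intrapleural calcium ionophore challenge 6 h after dosing. LTB4 in pleural exudate measured 1 h later; ED50 derived, n = 6/group.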

Rattus norvegicus [10] = assay: Tested for percentage inhibition of dyspnea (0.5 mg/kg po using methocel) by in vivo in hyperactive rat after 4 hours pretreatment; format: functional
In short: (§6)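 Inbred hyperreactive rats pretreated with methysergide 3 mg/kg iv. Drug given at 0.5 mg/kg po in methocel before ovalbumin challenge. Read-out is % inhibition of dyspnea duration versus litter-mate-matched vehicle controls, n = 6.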

[11] = Inhibition of Ascaris antigen induced bronchoconstriction in the conscious squirrel monkey at 0.3 mg/kg dose (Change in airway resistance); format: functional; in short: as §4
[12] = Cmax value in rat plasma when administered 20 mg/kg perorally; format: ADME, organism-based; set-up: dose 20 mg/kg, route oral; conditions: po
In short: (§7)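 Rat plasma profiles after dosing the sodium salts either orally at 20 mg/kg in 1% methocel or iv at 5 mg/kg in PEG 200. Bioavailability is calculated as AUCpo/4 × AUCiv.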

[13] = Bioavailability in rat (dose 5 mg/kg i.v.); format: ADME, organism-based; conditions: in vivo, iv; in short: as §7
Rattus norvegicus [14] = assay: Tested for percentage inhibition of dyspnea (0.5 mg/kg po using methocel) by in vivo in hyperactive rat after 2 hours pretreatment; format: functional; in short: as §6
[15] = Tmax value in rat plasma when administered 20 mg/kg perorally; format: ADME, organism-based; set-up: dose 20 mg/kg, route oral; conditions: po; in short: as §7
Homo sapiens [16] = organism: Homo sapiens; assay: as §1
[17] = Tested for inhibition of Ascaris antigen induced bronchoconstriction in the conscious squirrel monkey at 0.3 mg/kg dose (changes in the airway resistance(); format: functional; in short: as §4
Rattus norvegicus [18] = assay: In vivo inhibition of LTB4 biosynthesis in a rat pleurisy model with an 6 hr pretreatment time; format: functional; in short: as §5
Rattus norvegicus [19] = organism: Rattus norvegicus; assay: Tested for effective inhibition of LTB4 with an 8 hr pretreatment; format: functional

CC1Cc2c(OCc3ccc(-c4ccccc4)cn3)ccc3c2c(c(CCOC(C)c2nnn[nH]2)n3Cc2ccc(Cl)cc2)S1 (stereo not given)
pIC50 (Homo sapiens [1]): 8.00
pIC50 [2]: 7.22

CC(=O)N(CCc1c2c3c(c(OCc4ccc(-c5ccccc5)cn4)ccc3n1Cc1ccc(Cl)cc1)CC(C)S2)C(C)C(=O)O (stereo not given)
pIC50 [3]: 6.05
pIC50 (Homo sapiens [4]; Homo sapiens): 6.95

CC1Cc2c(OCc3ccc(-c4ccccc4)cn3)ccc3c2c(c(CSCCC(=O)O)n3Cc2ccc(Cl)cc2)S1 (stereo not given)
pIC50 [3]: 7.26
pIC50 (Homo sapiens [4]; Homo sapiens): 8.00

CCC(CSCc1c2c3c(c(OCc4ccc(-c5ccccc5)cn4)ccc3n1Cc1ccc(Cl)cc1)CC(C)S2)C(=O)O (stereo not given)
pIC50 (Homo sapiens [4]; Homo sapiens): 8.22

CC[C@@H](CSCc1c2c3c(c(OCc4ccc(-c5ccccc5)cn4)ccc3n1Cc1ccc(Cl)cc1)CC(C)S2)C(=O)O (stereo not given in full)
pIC50 [3]: 7.40
pIC50 (Homo sapiens [4]; Homo sapiens): 8.15

CC1Cc2c(OCc3ccc(-c4ccccc4)cn3)ccc3c2c(c(CCOC(C)(C)C(=O)O)n3Cc2ccc(Cl)cc2)S1 (stereo not given)
pIC50 [3]: 7.30
pIC50 (Homo sapiens [4]; Homo sapiens): 8.15

CC1Cc2c(OCc3ccc(-c4ccccc4)cn3)ccc3c2c(c(CCOC(C)C(=O)NS(C)(=O)=O)n3Cc2ccc(Cl)cc2)S1 (stereo not given)
pIC50 [3]: 7.66
pIC50 (Homo sapiens [4]; Homo sapiens): 8.35

CCC(OCCc1c2c3c(c(OCc4ccc(-c5ccccc5)cn4)ccc3n1Cc1ccc(Cl)cc1)CC(C)S2)C(=O)O (stereo in doubt; 14g)
pIC50 [3]: 8.10
pIC50 (Homo sapiens [4]): 8.40
pIC50 (Homo sapiens [5]): 6.00

CC[C@H](CSCc1c2c3c(c(OCc4ccc(-c5ccccc5)cn4)ccc3n1Cc1ccc(Cl)cc1)CC(C)S2)C(=O)O (stereo not given in full)
pIC50 [3]: 6.92
pIC50 (Homo sapiens [4]; Homo sapiens): 7.92

CC1Cc2c(OCc3ccc(-c4ccccc4)cn3)ccc3c2c(c(CSCC(=O)O)n3Cc2ccc(Cl)cc2)S1 (stereo not given)
pIC50 (Homo sapiens [4]; Homo sapiens): 7.82

CCC(OCCc1c2c3c(c(OCc4ccc(-c5ccccc5)cn4)ccc3n1Cc1ccc(Cl)cc1)CC(C)S2)C(=O)O (stereo in doubt; 14d)
inhibition in vivo at 0.1 mg/kg [6]: 68%
inhibition in vivo at 0.3 mg/kg [7]: 100%
inhibition in vivo at 0.1 mg/kg [8]: 89%
pIC50 [3]: 7.66
ED50 (Rattus norvegicus [9]): 0.65 mg/kg
pIC50 (Homo sapiens [4]): 8.15
Inhibition (Rattus norvegicus [10]): 51%
inhibition in vivo at 0.3 mg/kg [11]: 100%
Cmax [12]: 5.5 µM
bioavailability [13]: 88%
Inhibition (Rattus norvegicus [14]): 55%
pIC50 (Homo sapiens [5]): 5.42
Tmax [15]: 6 h

CCC(OCCc1c2c3c(c(OCc4ccc(-c5ccccc5)cn4)ccc3n1Cc1ccc(Cl)cc1)CC(C)S2)C(=O)O (stereo in doubt; 14h)
pIC50 [3]: 7.10
pIC50 (Homo sapiens [4]): 7.77
pIC50 (Homo sapiens [5]): 5.32

CC1Cc2c(OCc3ccc(-c4ccccc4)cn3)ccc3c2c(c(CSCC(C)C(=O)O)n3Cc2ccc(Cl)cc2)S1 (stereo not given)
pIC50 (Homo sapiens [4]; Homo sapiens): 7.70

CC(C)(C)Sc1c(CC(C)(C)C(=O)O)n(Cc2ccc(Cl)cc2)c2ccc(OCc3ccc4ccccc4n3)cc12 [QUIFLAPON]
inhibition in vivo at 0.3 mg/kg [7]: 46%
pIC50 (Homo sapiens [16]): 8.52
inhibition in vivo at 0.3 mg/kg [17]: 44%
ED50 (Rattus norvegicus [18]): 0.16 mg/kg

CC(c1cc2ccccc2s1)N(O)C(N)=O (stereo not given) [ZILEUTON]
pIC50 (Homo sapiens [1]): 5.97
pIC50 (Homo sapiens [5]; Homo sapiens, Blood): 5.70

CC1Cc2c(OCc3ccc(-c4ccccc4)cn3)ccc3c2c(c(CCOC(C)C(=O)O)n3Cc2ccc(Cl)cc2)S1 (stereo not given)
pIC50 [3]: 7.70
pIC50 (Homo sapiens [4]; Homo sapiens): 8.30
Inhibition (Rattus norvegicus [10]): 2%
Cmax [12]: 3.8 µM
bioavailability [13]: 35%
Inhibition (Rattus norvegicus [14]): 53%
Tmax [15]: 2 h

CC1Cc2c(OCc3ccc(-c4ccccc4)cn3)ccc3c2c(c(COCC(=O)O)n3Cc2ccc(Cl)cc2)S1 (stereo not given)
pIC50 (Homo sapiens [4]; Homo sapiens): 7.77

CC1Cc2c(OCc3ccc(-c4ccccc4)cn3)ccc3c2c(c(CCSC(C)C(=O)O)n3Cc2ccc(Cl)cc2)S1 (stereo not given)
pIC50 (Homo sapiens [4]; Homo sapiens): 7.77

CC1Cc2c(OCc3ccc(-c4ccccc4)cn3)ccc3c2c(c(CC(=O)N(C)C(C)C(=O)O)n3Cc2ccc(Cl)cc2)S1 (stereo not given)
pIC50 [3]: 6.52
pIC50 (Homo sapiens [4]; Homo sapiens): 6.70

CC1Cc2c(OCc3ccc(-c4ccccc4)cn3)ccc3c2c(c(CCOCCC(=O)O)n3Cc2ccc(Cl)cc2)S1 (stereo not given)
pIC50 [3]: 6.98
pIC50 (Homo sapiens [4]; Homo sapiens): 7.96

CC1Cc2c(OCc3ccc(-c4ccccc4)cn3)ccc3c2c(c(CCNC(C)C(=O)O)n3Cc2ccc(Cl)cc2)S1 (stereo not given)
pIC50 [3]: 5.40
pIC50 (Homo sapiens [4]; Homo sapiens): 5.96

CCC(OCCc1c2c3c(c(OCc4ccc(-c5ccccc5)cn4)ccc3n1Cc1ccc(Cl)cc1)CC(C)S2)C(=O)O (stereo in doubt; 14f)
pIC50 [3]: 6.82
pIC50 (Homo sapiens [4]): 8.00
pIC50 (Homo sapiens [5]): 4.80

CCC(OCCc1c2c3c(c(OCc4ccc(-c5ccccc5)cn4)ccc3n1Cc1ccc(Cl)cc1)CC(C)S2)C(=O)O (stereo in doubt; 14e)
pIC50 [3]: 7.89
pIC50 (Homo sapiens [4]): 8.46
pIC50 (Homo sapiens [5]): 5.74

CCC(OCCc1c2c3c(c(OCc4ccc(-c5ccccc5)cn4)ccc3n1Cc1ccc(Cl)cc1)CC(C)S2)C(=O)NS(C)(=O)=O (stereo not given)
pIC50 [3]: 7.70
pIC50 (Homo sapiens [4]; Homo sapiens): 8.19
Cmax [12]: 4 µM
bioavailability [13]: 72%
Tmax [15]: 4 h

CC1Cc2c(OCc3ccc(-c4ccccc4)cn3)ccc3c2c(c(CC(C)(C)Cc2nnn[nH]2)n3Cc2ccc(Cl)cc2)S1 (stereo not given)
ED50 (Rattus norvegicus [19]): 1.9 mg/kg
pIC50 (Homo sapiens [1]): 8.10

CC1Cc2c(OCc3ccc(-c4ccccc4)cn3)ccc3c2c(c(COCCC(=O)O)n3Cc2ccc(Cl)cc2)S1 (stereo not given)
pIC50 [3]: 6.60
pIC50 (Homo sapiens [4]; Homo sapiens): 7.19

CC(CC(=O)O)SCc1c2c3c(c(OCc4ccc(-c5ccccc5)cn4)ccc3n1Cc1ccc(Cl)cc1)CC(C)S2 (stereo not given)
pIC50 [3]: 7.15
pIC50 (Homo sapiens [4]; Homo sapiens): 7.30

CC1Cc2c(OCc3ccc(-c4ccccc4)cn3)ccc3c2c(c(CCOCC(=O)O)n3Cc2ccc(Cl)cc2)S1 (stereo not given)
pIC50 (Homo sapiens [4]; Homo sapiens): 7.51
